Experimental data published in ChEMBL document CHEMBL1156750 (Bioorg Med Chem Lett, 2009).
Activity calls are given as the source filed them. The rule behind the calls is not given here.

Assays:
[1] = Inhibition of sodium channel
Rattus norvegicus [2] = assay: Anticoagulant activity in Fecl2-induced po dosed Sprague-Dawley rat vena cava thrombosis model assessed as inhibition of thrombus weight; format: functional
How it was run: (§1)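 Rat vena cava thrombosis: vehicle (PEG-400) or compound at 5, 10, 15, 30 mg/kg (n = 5 per group) given by 1 mL/kg gavage at 0 min. Rats anesthetized at 30 min. 15% FeCl2 applied topically to the vena cava at 60 min for 2 min. Thrombus weight determined 1 h after FeCl2.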

[3] = Inhibition of human Tryptase
Rattus norvegicus [4] = assay: Anticoagulant activity against Sprague-Dawley rat carotid artery thrombosis induced by FeCl2 in aspirin-treated rats assessed as decreasing thrombosis weight at 30 mg/kg, po; parameters: scale not given: the % may be the effect or the level left
[5] = target: Beta-2 adrenergic receptor (Homo sapiens) (UniProt P07550); assay: Inhibition of human beta-2 adrenergic receptor at 10 uM
Trypsin = Trypsin (Homo sapiens, UniProt P07477+P07478+P35030); assay: Inhibition of human trypsin; format: protein assay
Homo sapiens = species: Homo sapiens; assay: Inhibition of human sst receptor at 10 uM
Rattus norvegicus [6] = assay: Anticoagulant activity against Sprague-Dawley rat carotid artery thrombosis induced by FeCl2 in aspirin-treated rats assessed as decreasing thrombosis weight at 15 mg/kg, po; parameters: scale not given: the % may be the effect or the level left
Rattus norvegicus [7] = species: Rattus norvegicus; assay: Inhibition of rat choline transporter at 10 uM
[8] = target: 5-hydroxytryptamine receptor 2B (Homo sapiens) (UniProt P41595); assay: Inhibition of human 5-HT2B receptor at 10 uM
Rattus norvegicus [9] = species: Rattus norvegicus; assay: Inhibition of rat Kainate receptor at 10 uM
[10] = target: D(1A) dopamine receptor (Homo sapiens) (UniProt P21728); assay: Inhibition of human dopamine D1 receptor at 10 uM
Rattus norvegicus [11] = species: Rattus norvegicus; assay: Inhibition of rat AMPA receptor at 10 uM
Rattus norvegicus [12] = species: Rattus norvegicus; assay: Inhibition of rat sodium channel site2 at 10 uM
Rattus norvegicus [13] = assay: Anticoagulant activity against […] Sprague-Dawley rat carotid artery thrombosis assessed as decreasing thrombosis weight at 10 mg/kg, po; format: functional; parameters: scale not given: the % may be the effect or the level left
How it was run: (§2)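 Rat carotid artery thrombosis: vehicle (PEG-400) or compound given by 1 mL/kg gavage at 0 min (5, 10, 15, 30 mg/kg; n = 5, 6, 6, 4; vehicle n = 8), with aspirin 10 mg/kg iv 15 min before FeCl2. Rats anesthetized at 30 min. 50% FeCl2 applied topically at 60 min for 10 min. Thrombus weight taken 1 h later. ANOVA with Dunnett's test.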

[14] = target: Sodium-dependent noradrenaline transporter (Homo sapiens) (UniProt P23975); assay: Inhibition of human NE transporter at 10 uM
[15] = target: Sodium-dependent dopamine transporter (Rattus norvegicus) (UniProt P23977); assay: Inhibition of rat DA transporter at 10 uM
Plasma [16] = assay: Anticoagulant activity in Sprague-Dawley rat plasma assessed as concentration required to double the prothrombin based clotting at 30 mg/kg, id; format: functional; settings: route intraduodenal
[17] = target: Adrenergic receptor alpha-1 (Rattus norvegicus) (UniProt P15823+P23944+P43140); assay: Inhibition of rat alpha-1 adrenergic receptor at 10 uM
Rattus norvegicus [18] = species: Rattus norvegicus; assay: Inhibition of rat 5-HT receptor at 10 uM
Plasma [19] = assay: Anticoagulant activity in human plasma assessed as concentration required to double the prothrombin based clotting time after 30 seconds; format: functional
How it was run: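 Human plasma prothrombin-based clotting time; value is the inhibitor concentration that doubles the clotting time, averaged from two independent determinations.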

[20] = target: Cholecystokinin receptor type A (Homo sapiens) (UniProt P32238); assay: Inhibition of human CCKA receptor at 10 uM
Rattus norvegicus [21] = species: Rattus norvegicus; assay: Inhibition of rat Opiate receptor at 10 uM
[22] = target: 5-hydroxytryptamine receptor 1A (Homo sapiens) (UniProt P08908); assay: Inhibition of human 5-HT1A receptor at 10 uM
Rattus norvegicus [23] = assay: Anticoagulant activity against Sprague-Dawley rat arterial thrombosis model induced by topical application of Fecl2; format: functional; settings: Rattus norvegicus, Sprague-Dawley, oral; how it was run: as §2
[24] = target: Histamine H2 receptor (Cavia porcellus) (UniProt P47747); assay: Inhibition of guinea pig H2 receptor at 10 uM
[25] = target: Beta-1 adrenergic receptor (Homo sapiens) (UniProt P08588); assay: Inhibition of human beta-1 adrenergic receptor at 10 uM
[26] = target: Progesterone receptor (Homo sapiens) (UniProt P06401); assay: Inhibition of human PR at 10 uM
[27] = target: Glucocorticoid receptor (Homo sapiens) (UniProt P04150); assay: Inhibition of human GR at 10 uM
Rattus norvegicus [28] = assay: Anticoagulant activity in Fecl2-induced Sprague-Dawley rat vena cava thrombosis model assessed as inhibition of thrombus weight at 15 mg/kg, po; format: functional; how it was run: as §1
[29] = target: Histamine H1 receptor (Cavia porcellus) (UniProt P31389); assay: Inhibition of guinea pig H1 receptor
[30] = target: D(2) dopamine receptor (Homo sapiens) (UniProt P14416); assay: Inhibition of human dopamine D2S receptor at 10 uM
Rattus norvegicus [31] = species: Rattus norvegicus; assay: Inhibition of rat chloride channel at 10 uM
[32] = target: Muscarinic acetylcholine receptor (Rattus norvegicus) (UniProt P08482+P08483+P08485+P08911+P10980); assay: Inhibition of rat muscarinic receptor at 10 uM
[33] = target: Estrogen receptor (Homo sapiens) (UniProt P03372); assay: Inhibition of human ERalpha at 10 uM
[34] = target: Adenosine receptor A1 (Homo sapiens) (UniProt P30542); assay: Inhibition of human A1 receptor at 10 uM
[35] = target: Glutamate NMDA receptor (Rattus norvegicus) (UniProt P35439+Q00959+Q00960+Q00961+Q62645+Q8VHN2+Q9R1M7); assay: Inhibition of rat NMDA receptor at 10 uM; format: protein-complex assay
Rattus norvegicus [36] = species: Rattus norvegicus; assay: Inhibition of rat GABA transporter at 10 uM
[37] = target: Adrenergic receptor alpha-2 (Rattus norvegicus) (UniProt P22086+P19328+P22909); assay: Inhibition of rat alpha-2 adrenergic receptor at 10 uM

Chain of Beta-2 adrenergic receptor (Homo sapiens) (P07550 whole entry, looked up): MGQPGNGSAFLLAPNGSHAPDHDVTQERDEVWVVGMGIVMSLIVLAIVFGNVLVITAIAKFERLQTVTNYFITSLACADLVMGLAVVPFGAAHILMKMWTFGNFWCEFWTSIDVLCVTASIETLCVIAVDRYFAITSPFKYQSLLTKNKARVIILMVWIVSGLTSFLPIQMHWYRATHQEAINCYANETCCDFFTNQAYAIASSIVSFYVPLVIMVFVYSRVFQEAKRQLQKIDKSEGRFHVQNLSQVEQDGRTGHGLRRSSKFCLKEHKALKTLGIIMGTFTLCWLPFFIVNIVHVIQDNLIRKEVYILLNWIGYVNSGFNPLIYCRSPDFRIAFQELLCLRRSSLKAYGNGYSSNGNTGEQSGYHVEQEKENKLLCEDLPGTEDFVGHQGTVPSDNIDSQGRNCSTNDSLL
Chain of Histamine H1 receptor (Cavia porcellus) (P31389 whole entry): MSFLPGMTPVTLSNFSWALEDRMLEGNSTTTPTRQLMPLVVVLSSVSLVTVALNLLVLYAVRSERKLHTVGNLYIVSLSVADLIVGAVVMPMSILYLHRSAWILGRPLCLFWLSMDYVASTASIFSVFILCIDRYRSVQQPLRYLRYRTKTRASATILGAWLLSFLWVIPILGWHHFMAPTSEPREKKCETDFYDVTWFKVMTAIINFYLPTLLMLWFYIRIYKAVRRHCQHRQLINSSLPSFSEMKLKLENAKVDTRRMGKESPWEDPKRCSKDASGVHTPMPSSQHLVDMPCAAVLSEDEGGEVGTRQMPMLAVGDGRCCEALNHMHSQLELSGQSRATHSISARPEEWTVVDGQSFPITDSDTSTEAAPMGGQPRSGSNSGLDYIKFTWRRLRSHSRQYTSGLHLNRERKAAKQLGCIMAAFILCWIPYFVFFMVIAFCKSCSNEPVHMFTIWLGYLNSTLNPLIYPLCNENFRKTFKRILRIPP
Chain of Sodium-dependent dopamine transporter (Rattus norvegicus) (P23977 whole entry): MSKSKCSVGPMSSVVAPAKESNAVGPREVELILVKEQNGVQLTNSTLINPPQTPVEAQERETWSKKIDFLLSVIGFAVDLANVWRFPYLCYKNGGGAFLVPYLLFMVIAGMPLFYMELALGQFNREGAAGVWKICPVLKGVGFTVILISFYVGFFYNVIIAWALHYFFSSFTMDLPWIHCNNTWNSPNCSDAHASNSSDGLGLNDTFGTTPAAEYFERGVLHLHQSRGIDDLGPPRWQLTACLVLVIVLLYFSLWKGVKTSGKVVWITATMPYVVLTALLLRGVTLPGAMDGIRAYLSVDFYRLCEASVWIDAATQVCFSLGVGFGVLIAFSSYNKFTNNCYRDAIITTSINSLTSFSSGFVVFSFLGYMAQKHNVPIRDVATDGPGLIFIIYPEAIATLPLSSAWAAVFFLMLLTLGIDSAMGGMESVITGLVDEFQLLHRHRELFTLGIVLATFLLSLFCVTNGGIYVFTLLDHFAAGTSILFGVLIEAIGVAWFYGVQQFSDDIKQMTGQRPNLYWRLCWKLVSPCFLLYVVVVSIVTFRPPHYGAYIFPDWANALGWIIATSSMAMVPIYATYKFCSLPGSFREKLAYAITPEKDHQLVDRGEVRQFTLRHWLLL
Chain of 5-hydroxytryptamine receptor 1A (Homo sapiens) (P08908 whole entry): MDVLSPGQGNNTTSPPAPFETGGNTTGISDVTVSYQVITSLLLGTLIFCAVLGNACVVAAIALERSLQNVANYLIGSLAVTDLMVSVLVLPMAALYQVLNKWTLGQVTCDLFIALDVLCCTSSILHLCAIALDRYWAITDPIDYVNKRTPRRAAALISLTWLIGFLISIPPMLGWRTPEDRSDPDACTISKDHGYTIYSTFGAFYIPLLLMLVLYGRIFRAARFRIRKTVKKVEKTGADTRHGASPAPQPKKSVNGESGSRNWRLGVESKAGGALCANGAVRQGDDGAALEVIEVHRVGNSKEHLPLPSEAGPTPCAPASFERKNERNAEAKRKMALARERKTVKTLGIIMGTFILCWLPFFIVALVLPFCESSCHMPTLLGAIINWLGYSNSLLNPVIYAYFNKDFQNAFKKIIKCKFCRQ
Chain of D(2) dopamine receptor (Homo sapiens) (P14416 whole entry): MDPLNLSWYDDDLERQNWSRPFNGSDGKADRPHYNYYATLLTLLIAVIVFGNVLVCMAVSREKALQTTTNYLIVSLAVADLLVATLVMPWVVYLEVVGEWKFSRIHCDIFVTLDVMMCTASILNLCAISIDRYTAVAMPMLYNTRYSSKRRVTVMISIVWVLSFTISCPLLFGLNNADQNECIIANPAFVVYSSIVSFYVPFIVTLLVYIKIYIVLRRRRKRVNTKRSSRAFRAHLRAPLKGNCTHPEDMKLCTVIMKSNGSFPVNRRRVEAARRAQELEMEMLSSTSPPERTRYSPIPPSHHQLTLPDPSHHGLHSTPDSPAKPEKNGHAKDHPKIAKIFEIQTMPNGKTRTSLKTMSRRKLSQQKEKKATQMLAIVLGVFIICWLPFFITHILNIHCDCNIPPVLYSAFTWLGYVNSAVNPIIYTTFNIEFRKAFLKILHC
Chain of Progesterone receptor (Homo sapiens) (P06401 whole entry): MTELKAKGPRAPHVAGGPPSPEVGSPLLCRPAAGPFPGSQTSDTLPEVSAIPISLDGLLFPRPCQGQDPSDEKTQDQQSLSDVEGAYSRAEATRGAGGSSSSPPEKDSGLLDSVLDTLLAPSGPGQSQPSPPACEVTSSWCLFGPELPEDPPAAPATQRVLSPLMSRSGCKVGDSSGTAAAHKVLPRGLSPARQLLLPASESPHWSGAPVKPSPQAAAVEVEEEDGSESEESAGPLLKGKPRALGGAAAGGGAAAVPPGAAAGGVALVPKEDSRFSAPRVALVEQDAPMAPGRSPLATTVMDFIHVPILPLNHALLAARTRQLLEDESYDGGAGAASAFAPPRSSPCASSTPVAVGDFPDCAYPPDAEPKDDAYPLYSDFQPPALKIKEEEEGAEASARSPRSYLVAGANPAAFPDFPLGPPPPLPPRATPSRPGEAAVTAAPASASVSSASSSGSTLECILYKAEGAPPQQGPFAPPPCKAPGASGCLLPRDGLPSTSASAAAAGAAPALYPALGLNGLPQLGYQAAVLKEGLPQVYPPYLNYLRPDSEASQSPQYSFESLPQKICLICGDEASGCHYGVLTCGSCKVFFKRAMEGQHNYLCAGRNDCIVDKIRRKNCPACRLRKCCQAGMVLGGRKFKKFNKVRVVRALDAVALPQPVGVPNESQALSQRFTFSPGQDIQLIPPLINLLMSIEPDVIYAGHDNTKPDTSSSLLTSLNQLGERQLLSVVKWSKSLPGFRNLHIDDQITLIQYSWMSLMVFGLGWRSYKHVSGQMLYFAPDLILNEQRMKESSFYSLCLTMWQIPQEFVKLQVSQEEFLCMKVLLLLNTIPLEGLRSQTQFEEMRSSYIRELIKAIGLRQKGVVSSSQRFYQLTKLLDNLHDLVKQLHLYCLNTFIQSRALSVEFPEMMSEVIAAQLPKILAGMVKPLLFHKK
Chain of 5-hydroxytryptamine receptor 2B (Homo sapiens) (P41595 whole entry): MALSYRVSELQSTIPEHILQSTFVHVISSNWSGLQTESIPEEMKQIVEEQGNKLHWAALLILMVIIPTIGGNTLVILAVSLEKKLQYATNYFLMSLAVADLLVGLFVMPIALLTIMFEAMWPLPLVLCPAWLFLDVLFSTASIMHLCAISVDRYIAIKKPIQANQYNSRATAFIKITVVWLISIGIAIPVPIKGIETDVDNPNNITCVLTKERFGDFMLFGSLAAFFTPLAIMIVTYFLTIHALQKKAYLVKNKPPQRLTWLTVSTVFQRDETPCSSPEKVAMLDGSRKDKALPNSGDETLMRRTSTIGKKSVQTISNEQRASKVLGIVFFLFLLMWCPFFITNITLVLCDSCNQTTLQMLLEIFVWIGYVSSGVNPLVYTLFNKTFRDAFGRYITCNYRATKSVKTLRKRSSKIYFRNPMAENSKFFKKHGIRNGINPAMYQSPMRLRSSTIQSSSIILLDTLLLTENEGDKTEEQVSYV
Chain of Glucocorticoid receptor (Homo sapiens) (P04150 whole entry): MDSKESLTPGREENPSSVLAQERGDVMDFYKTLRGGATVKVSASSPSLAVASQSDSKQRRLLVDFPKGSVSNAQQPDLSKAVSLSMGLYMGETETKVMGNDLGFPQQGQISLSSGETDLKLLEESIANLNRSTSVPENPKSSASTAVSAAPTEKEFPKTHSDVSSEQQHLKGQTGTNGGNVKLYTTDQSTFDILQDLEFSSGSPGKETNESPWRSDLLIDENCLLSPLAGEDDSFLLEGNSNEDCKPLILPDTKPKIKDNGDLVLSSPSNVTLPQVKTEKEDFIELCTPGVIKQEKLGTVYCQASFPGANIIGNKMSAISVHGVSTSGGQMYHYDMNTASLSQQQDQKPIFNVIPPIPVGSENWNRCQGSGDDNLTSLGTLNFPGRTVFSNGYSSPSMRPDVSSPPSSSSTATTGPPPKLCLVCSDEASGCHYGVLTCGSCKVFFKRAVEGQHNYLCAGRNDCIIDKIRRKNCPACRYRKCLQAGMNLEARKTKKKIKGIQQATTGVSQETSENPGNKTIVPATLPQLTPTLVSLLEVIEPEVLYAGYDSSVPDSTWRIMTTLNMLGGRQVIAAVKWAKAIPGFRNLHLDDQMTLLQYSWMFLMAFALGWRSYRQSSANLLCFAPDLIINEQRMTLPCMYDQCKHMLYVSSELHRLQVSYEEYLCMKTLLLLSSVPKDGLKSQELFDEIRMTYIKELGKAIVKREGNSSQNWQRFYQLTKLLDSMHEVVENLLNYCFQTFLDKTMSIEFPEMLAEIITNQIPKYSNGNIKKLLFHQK
Chain of Cholecystokinin receptor type A (Homo sapiens) (P32238 whole entry): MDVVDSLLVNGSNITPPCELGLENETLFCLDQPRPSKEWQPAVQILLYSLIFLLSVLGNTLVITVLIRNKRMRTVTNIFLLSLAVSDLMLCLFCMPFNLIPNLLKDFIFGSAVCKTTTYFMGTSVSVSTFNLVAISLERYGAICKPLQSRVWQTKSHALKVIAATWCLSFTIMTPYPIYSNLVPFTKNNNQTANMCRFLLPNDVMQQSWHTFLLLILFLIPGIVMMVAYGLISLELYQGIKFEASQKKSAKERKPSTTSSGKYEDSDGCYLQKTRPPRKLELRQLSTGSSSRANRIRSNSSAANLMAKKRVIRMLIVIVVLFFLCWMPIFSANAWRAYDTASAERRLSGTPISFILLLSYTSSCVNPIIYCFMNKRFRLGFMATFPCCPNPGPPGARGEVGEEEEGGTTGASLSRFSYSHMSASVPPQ

Cc1cc2cc(N/C(=N\C(=O)c3ccc(C(=O)N(C)C)nc3)N[C@H]3CCCCN(CC(=O)N4CCCC4)C3=O)ccc2o1
Activity [1]: inactive
ED50 (Rattus norvegicus [2]): 2 mg/kg
Ki [3]: > 30 µM
Activity (Rattus norvegicus [4]): 54%
Activity [5]: inactive
Ki (Trypsin): > 10 µM
Activity (Homo sapiens): inactive
Activity (Rattus norvegicus [6]): 31%
Activity (Rattus norvegicus [7]): inactive
Activity [8]: inactive
Activity (Rattus norvegicus [9]): inactive
Activity [10]: inactive
Activity (Rattus norvegicus [11]): inactive
Activity (Rattus norvegicus [12]): inactive
Activity (Rattus norvegicus [13]): 36%
Activity [14]: inactive
Activity [15]: inactive
Activity (Plasma [16]): 3.6 µM
Activity [17]: inactive
Activity (Rattus norvegicus [18]): inactive
Activity (Plasma [19]): 2.5 µM
Activity [20]: inactive
Activity (Rattus norvegicus [21]): inactive
Activity [22]: inactive
ED50 (Rattus norvegicus [23]): 10 mg/kg
Activity [24]: inactive
Activity [25]: inactive
Activity [26]: inactive
Activity [27]: inactive
inhibition in vivo at 15 mg/kg (Rattus norvegicus [28]): 90%
Activity [29]: inactive
Activity [30]: inactive
Activity (Rattus norvegicus [31]): inactive
Activity [32]: inactive
Activity [33]: inactive
Activity [34]: inactive
Activity [35]: inactive
Activity (Rattus norvegicus [36]): inactive
Activity [37]: inactive
